Experimental data: ChEMBL document CHEMBL3286091, “Novel N-linked aminopiperidine-based gyrase inhibitors with improved hERG and in vivo efficacy against Mycobacterium tuberculosis” (J Med Chem, 2014)
pIC50: −log10 of the molar value. Converted amounts (≈) assume the structure as drawn. The source made the active and inactive calls. No cut-off for these calls is given here.

Experiments:
[1] = Apparent permeability from basolateral to apical side in human Caco2 cells; assay type: ADME, cell-based; details: Caco-2
[2] = target: DNA gyrase subunit A/DNA gyrase subunit B (Mycobacterium tuberculosis (strain ATCC 25618 / H37Rv), UniProt P9WG45+P9WG47); assay: Inhibition of Mycobacterium tuberculosis H37Rv DNA gyrase holoenzyme-mediated supercoiling of pBR322 DNA after 90 mins by agarose gel electrophoresis
[3] = Fraction unbound in aminobenzotriazole-pretreated BALB/c mouse plasma infected with Mycobacterium tuberculosis by LC-MS/MS analysis; assay type: ADME, cell-free
[4] = tested on: Mycobacterium tuberculosis; assay: Antimycobacterial activity against wild-type Mycobacterium tuberculosis H37Rv ATCC 27294 after 16 to 18 days by BACTEC 7H12B microdilution method; assay type: functional
[5] = Ratio of fAUC in aminobenzotriazole-pretreated Mycobacterium tuberculosis infected BALB/c mouse at 80 mg/kg, po to MIC for wild-type Mycobacterium tuberculosis H37Rv ATCC 27294
Outline: (§1)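 PK was measured in infected, ABT-pretreated mice during efficacy dosing (oral, 5% dextrose pH 4−5) on day 18 or 19. Saphenous blood was taken at 5, 15 and 30 min and 1, 2, 4 and 6 h. Plasma was precipitated with acetonitrile and analysed by LC−MS/MS. AUC came from noncompartmental analysis; free AUC/MIC and %free T>MIC used the unbound fraction and MIC.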

[6] = tested on: Mycobacterium tuberculosis; assay: Bactericidal activity against Mycobacterium tuberculosis infected in human THP1 cells at 1 ug/ml for 7 days; assay type: functional, THP-1
Outline: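 Adherent THP-1 macrophages infected with Mtb were exposed to compound at 1 μg/mL for 7 days at 37 °C. Kill was expressed as log reduction versus the untreated control.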

[7] = tested on: Mycobacterium tuberculosis; assay: Antimycobacterial activity against Mycobacterium tuberculosis infected in aminobenzotriazole-pretreated BALB/c mouse acute tuberculosis model assessed as reduction in log10CFU at 160 mg/kg, po bid for 20 days; assay type: functional
Outline: (§2)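 Aerosol-infected BALB/c mice in BSL3, three per group. Treatment began 3 days (acute) or 4 weeks (chronic) after infection. ABT 100 mg/kg po in water was given 2 h before oral gavage of compound in 5% dextrose (pH 4−5 with acetic acid), 10 mL/kg, twice daily at 8 h intervals. Courses were 20 days (7 days/week) or 8 weeks (6 days/week). Lung homogenates were plated on 7H11 for cfu.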

[8] = Apparent permeability from apical to basolateral side in human Caco2 cells; assay type: ADME, cell-based; details: Caco-2
[9] = tested on: Mycobacterium tuberculosis; assay: Bactericidal activity against Mycobacterium tuberculosis H37Rv at 0.01 to 2 ug/ml by time kill assay; assay type: functional, organism-based; details: TDE = time-dependent effect
Outline: (§3)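 Time-kill in 7H9 broth with 0.2% glycerol, 0.05% Tween 80 and 10% ADC. Serial 2-fold dilutions were added to ~3 × 10^7 cfu/mL H37Rv at 37 °C. Aliquots were plated on 7H11 at days 0, 3, 7 and 10, and plates were incubated up to 28 days at 37 °C, 5% CO2, humidified. Results are given as log10 cfu per concentration.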

[10] = Oral bioavailability in rat at 40 mg/kg by LC-MS/MS analysis; assay type: ADME, organism-based; details: in vivo
Outline: (§4)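 Rats were dosed with the 5% dextrose (pH 4−5) formulation, 5 mg/kg iv and 40 mg/kg po. Plasma was precipitated with acetonitrile and analysed by LC−MS/MS with a carbamazepine internal standard. Parameters were derived by noncompartmental analysis.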

[11] = Clearance in rat at 40 mg/kg, po and 5 mg/kg, iv by LC-MS/MS analysis; assay type: ADME, organism-based; details: in vivo; outline: as §4
[12] = tested on: Mycobacterium tuberculosis; assay: Antimycobacterial activity against Mycobacterium tuberculosis infected in aminobenzotriazole-pretreated BALB/c mouse acute tuberculosis model assessed as reduction in bacterial burden at 80 to 160 mg/kg, po bid for 20 days; assay type: functional, organism-based; outline: as §2
[13] = tested on: Mycobacterium tuberculosis; assay: Bactericidal activity against Mycobacterium tuberculosis H37Rv assessed as reduction in log10CFU at 0.01 to 2 ug/ml after 10 days by time kill assay; assay type: functional; outline: as §3
Mus musculus [14] = assay: fT>MIC in BALB/c mouse infected with Mycobacterium tuberculosis at 80 mg/kg, po; outline: as §1
[15] = tested on: Mycobacterium tuberculosis; assay: Bactericidal activity against Mycobacterium tuberculosis H37Rv after 10 days by time kill assay; assay type: functional, organism-based; outline: as §3
[16] = Octanol-sodium phosphate buffer partition coefficient, log D of the compound at 10 mM at pH 7.4 by shake-flask method; assay type: physicochemical
Mus musculus [17] = assay: fT>MIC in BALB/c mouse infected with Mycobacterium tuberculosis at 160 mg/kg, po; outline: as §1
[18] = tested on: Mycobacterium tuberculosis; assay: Antimycobacterial activity against Mycobacterium tuberculosis infected in aminobenzotriazole-pretreated BALB/c mouse chronic tuberculosis model assessed as reduction in log10CFU at 240 mg/kg, po bid for 20 days; assay type: functional, organism-based; parameters: dose 240 mg/kg; outline: as §2
[19] = tested on: Mycobacterium tuberculosis; assay: Antimycobacterial activity against Mycobacterium tuberculosis infected in aminobenzotriazole-pretreated BALB/c mouse chronic tuberculosis model assessed as reduction in log10CFU at 40 to 80 mg/kg, po bid for 20 days; assay type: functional; details: dose mg/kg 40-80; outline: as §2
[20] = tested on: Mycobacterium tuberculosis; assay: Antimycobacterial activity against Mycobacterium tuberculosis infected in aminobenzotriazole-pretreated BALB/c mouse chronic tuberculosis model assessed as reduction in log10CFU at 40 to 80 mg/kg, po bid for 8 weeks; assay type: functional, organism-based; outline: as §2
[21] = Ratio of fAUC in aminobenzotriazole-pretreated Mycobacterium tuberculosis infected BALB/c mouse at 20 mg/kg, po to MIC for wild-type Mycobacterium tuberculosis H37Rv ATCC 27294; outline: as §1
[22] = target: T1, DNA gyrase subunit A/DNA gyrase subunit B (Mycobacterium tuberculosis (strain ATCC 25618 / H37Rv)) (UniProt P9WG45+P9WG47); assay: Inhibition of Mycobacterium tuberculosis H37Rv DNA gyrase holoenzyme using pBR322 DNA as substrate assessed as single stranded nicked DNA level at 0.02 to 11 uM after 60 mins by cleavable complex assay relative to control; parameters: scale not given: the % may be the effect or the level left
Outline: (§5)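 Reactions were started with DNA and run 60 min at 37 °C, then stopped with proteinase K/SDS for 1 h at 37 °C. Products were resolved on 0.8% agarose with ethidium for 16 h at 1 V/cm, and nicked, linear and supercoiled forms were quantified.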

[23] = target: Voltage-gated inwardly rectifying potassium channel KCNH2 (Homo sapiens, UniProt Q12809); assay: Inhibition of human ERG by patch clamp electrophysiological analysis
Mus musculus [24] = assay: fT>MIC in BALB/c mouse infected with Mycobacterium tuberculosis at 20 mg/kg, po; outline: as §1
[25] = target: T1, DNA gyrase subunit A/DNA gyrase subunit B (Mycobacterium tuberculosis (strain ATCC 25618 / H37Rv)); assay: Inhibition of Mycobacterium tuberculosis H37Rv DNA gyrase holoenzyme using pBR322 DNA as substrate assessed as intact DNA level at 0.02 to 11 uM after 60 mins by cleavable complex assay relative to control; parameters: scale not given: the % may be the effect or the level left; outline: as §5
[26] = target: T1, DNA gyrase subunit A/DNA gyrase subunit B (Mycobacterium tuberculosis (strain ATCC 25618 / H37Rv)); assay: Inhibition of Mycobacterium tuberculosis H37Rv DNA gyrase holoenzyme using pBR322 DNA as substrate assessed as increase in single-strand cleaved plasmid DNA level after 60 mins by cleavable complex assay relative to control; outline: as §5

Chain of DNA gyrase subunit A/DNA gyrase subunit B (P9WG45 whole entry): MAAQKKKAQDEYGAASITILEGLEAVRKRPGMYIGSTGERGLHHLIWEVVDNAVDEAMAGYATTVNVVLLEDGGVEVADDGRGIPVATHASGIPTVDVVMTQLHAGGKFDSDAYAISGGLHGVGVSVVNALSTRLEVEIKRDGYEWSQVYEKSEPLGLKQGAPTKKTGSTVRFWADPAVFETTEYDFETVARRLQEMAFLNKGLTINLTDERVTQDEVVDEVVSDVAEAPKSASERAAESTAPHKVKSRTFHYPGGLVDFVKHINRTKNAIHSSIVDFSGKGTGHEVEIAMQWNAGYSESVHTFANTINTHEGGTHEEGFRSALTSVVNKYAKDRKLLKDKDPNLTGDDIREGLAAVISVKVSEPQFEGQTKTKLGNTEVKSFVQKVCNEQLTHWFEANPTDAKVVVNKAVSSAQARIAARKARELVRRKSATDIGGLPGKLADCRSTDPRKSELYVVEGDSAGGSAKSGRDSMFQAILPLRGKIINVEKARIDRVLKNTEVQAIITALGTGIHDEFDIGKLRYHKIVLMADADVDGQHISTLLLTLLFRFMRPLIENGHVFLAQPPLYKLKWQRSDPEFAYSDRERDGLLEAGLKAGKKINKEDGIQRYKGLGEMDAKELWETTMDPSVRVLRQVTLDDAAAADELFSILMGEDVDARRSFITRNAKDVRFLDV
Chain of DNA gyrase subunit A/DNA gyrase subunit B (P9WG47 whole entry): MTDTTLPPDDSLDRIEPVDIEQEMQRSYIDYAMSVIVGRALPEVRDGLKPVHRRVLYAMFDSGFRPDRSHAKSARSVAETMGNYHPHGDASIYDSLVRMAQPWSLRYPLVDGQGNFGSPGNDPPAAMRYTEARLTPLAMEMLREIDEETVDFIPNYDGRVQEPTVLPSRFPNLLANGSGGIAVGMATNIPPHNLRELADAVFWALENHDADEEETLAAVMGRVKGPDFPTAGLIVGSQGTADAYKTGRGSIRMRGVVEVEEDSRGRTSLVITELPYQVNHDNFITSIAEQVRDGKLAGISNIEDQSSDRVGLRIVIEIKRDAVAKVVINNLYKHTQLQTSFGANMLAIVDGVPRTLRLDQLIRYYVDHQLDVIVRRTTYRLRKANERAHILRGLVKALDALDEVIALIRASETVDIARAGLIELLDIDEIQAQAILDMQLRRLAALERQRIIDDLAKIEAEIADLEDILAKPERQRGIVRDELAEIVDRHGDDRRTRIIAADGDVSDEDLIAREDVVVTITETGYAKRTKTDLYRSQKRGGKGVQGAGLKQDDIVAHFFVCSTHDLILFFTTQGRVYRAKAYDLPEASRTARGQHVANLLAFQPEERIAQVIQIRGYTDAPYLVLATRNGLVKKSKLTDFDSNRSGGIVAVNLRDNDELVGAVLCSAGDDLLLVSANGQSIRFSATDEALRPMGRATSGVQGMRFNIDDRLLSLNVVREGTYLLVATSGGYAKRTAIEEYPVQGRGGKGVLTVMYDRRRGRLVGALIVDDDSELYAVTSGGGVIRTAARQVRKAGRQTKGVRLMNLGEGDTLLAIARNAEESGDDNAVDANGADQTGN
Chain of Voltage-gated inwardly rectifying potassium channel KCNH2 (Q12809 whole entry): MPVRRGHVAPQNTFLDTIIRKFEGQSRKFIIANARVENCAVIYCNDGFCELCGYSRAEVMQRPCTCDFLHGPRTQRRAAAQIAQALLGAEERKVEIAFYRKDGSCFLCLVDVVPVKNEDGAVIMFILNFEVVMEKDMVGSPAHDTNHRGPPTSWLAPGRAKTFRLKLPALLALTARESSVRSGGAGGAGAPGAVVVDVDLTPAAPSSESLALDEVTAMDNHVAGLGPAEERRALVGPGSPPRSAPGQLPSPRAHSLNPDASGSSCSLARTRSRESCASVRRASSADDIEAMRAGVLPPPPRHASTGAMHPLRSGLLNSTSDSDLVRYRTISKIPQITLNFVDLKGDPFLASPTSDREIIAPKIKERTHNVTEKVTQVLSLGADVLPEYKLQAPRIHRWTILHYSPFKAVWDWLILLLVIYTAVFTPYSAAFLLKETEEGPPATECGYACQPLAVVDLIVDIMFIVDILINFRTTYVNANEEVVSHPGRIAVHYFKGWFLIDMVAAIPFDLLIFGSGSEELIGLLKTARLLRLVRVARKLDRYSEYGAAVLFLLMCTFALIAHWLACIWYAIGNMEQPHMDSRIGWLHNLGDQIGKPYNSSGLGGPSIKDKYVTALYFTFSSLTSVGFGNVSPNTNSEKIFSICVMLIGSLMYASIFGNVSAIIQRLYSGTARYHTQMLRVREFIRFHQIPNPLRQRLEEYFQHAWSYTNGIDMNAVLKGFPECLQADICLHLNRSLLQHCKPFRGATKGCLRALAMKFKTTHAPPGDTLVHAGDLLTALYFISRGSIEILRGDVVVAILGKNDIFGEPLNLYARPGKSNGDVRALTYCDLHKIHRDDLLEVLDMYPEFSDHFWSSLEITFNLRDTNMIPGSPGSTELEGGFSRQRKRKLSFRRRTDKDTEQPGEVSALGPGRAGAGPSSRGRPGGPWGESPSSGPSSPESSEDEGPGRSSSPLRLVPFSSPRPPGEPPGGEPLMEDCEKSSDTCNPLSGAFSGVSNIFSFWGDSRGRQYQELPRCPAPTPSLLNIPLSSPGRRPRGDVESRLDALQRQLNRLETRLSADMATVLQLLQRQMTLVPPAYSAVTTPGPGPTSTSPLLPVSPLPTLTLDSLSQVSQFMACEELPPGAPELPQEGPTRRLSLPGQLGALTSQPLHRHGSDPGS

O=C1COc2ccc(CN[C@@H]3CCN(CCn4c(=O)ccc5ncc(F)cc54)C[C@@H]3F)nc2N1
Papp B→A [1]: 11.2 ×10⁻⁶ cm/s | pIC50 [2]: 6.46 | fraction unbound [3]: 0.32 | MIC [4]: 0.13 µg/mL (≈ 0.276 µM) | fAUC/MIC [5]: 129 | LCK [6]: 1.3 | log10cfu [7]: 1.2 | Papp A→B [8]: 7.6 ×10⁻⁶ cm/s | Activity [9]: tde | bioavailability [10]: 87% | clearance [11]: 87 mL/min/kg | Activity [12]: Active | log10cfu [13]: >3 | fT>MIC (Mus musculus [14]): 70% | Activity [15]: Dose-dependent effect | logD at 10000 µM [16]: 0.47

COc1cnc2ccc(=O)n(CCN3CC[C@H](NCc4ccc5c(n4)NC(=O)CO5)[C@H](F)C3)c2c1
Papp B→A [1]: 12.7 ×10⁻⁶ cm/s | pIC50 [2]: 6.77 | fT>MIC (Mus musculus [17]): 83% | fraction unbound [3]: 0.48 | MIC [4]: 0.06 µg/mL (≈ 0.124 µM) | LCK [6]: 1.3 | Papp A→B [8]: 3.4 ×10⁻⁶ cm/s | Activity [12]: Active | Activity [18]: Active | logD at 10000 µM [16]: 0.82

COc1cnc2ccc(=O)n(CCN3CCC(NCc4cnc(C)c(C#N)c4)CC3)c2c1
Papp B→A [1]: 8.3 ×10⁻⁶ cm/s | log10cfu [19]: 0.5 | pIC50 [2]: 6.85 | Activity [20]: Active | fraction unbound [3]: 0.23 | MIC [4]: 0.06 µg/mL (≈ 0.139 µM) | fAUC/MIC [21]: 54 | Activity [22]: 70% | pIC50 [23]: 4.30 | Papp A→B [8]: 10.5 ×10⁻⁶ cm/s | fT>MIC (Mus musculus [24]): 58% | Activity [25]: 10% | bioavailability [10]: > 100% | clearance [11]: 32 mL/min/kg | logD at 10000 µM [16]: 1.07 | inhibition [26]: Dose-dependent effect
